The source of these data is ChEMBL document CHEMBL1121614, “Synthesis and antiallergy activity of 4-oxopyrano[3,2-b]indoles” (1980).

The test system of assay [1] is Rattus norvegicus. Kind of assay: Inhibition of rat passive cutaneous anaphylaxis at 5.0 mg/kg dose after intraperitoneal administration. In kind it is functional. Conditions: ip. In short, it runs like this:
(§1)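 Rats were sensitized by intradermal injection of antiserum dilutions at several back sites. Drug was suspended in 1% gum tragacanth in saline and given po or ip 10–15 min before challenge with iv ovalbumin (1 mg in 1 mL saline with 0.25% Evans blue). At 30 min the wheal's mean orthogonal diameter was measured. Diameter was plotted against antiserum level and extrapolated to zero. Five rats per group.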

Assay [2] deals with Rattus norvegicus. In words: Inhibition of rat passive cutaneous anaphylaxis at 5.0 mg/kg dose after peroral administration. In kind it is functional. To be noted: route oral. In short, it runs like this:
as §1

In assay [3] the test system is Rattus norvegicus. Kind of assay: The compound was tested for inhibition of rat passive cutaneous anaphylaxis at 1 mg/kg dose after iv administration. In kind it is functional. In short, it runs like this:
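Rat PCA by the iv route. Antiserum dilutions were injected intradermally on the back 48 h before iv challenge with 1 mg ovalbumin in 1 mL saline plus 0.25% Evans blue. Compound was dissolved, if needed, in slight molar excess NaHCO3 and diluted into the antigen solution. Wheal diameter was read at 30 min and extrapolated to zero antiserum by least squares. Groups of five.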

Assay [4] deals with Rattus norvegicus. In words: Inhibition of rat passive cutaneous anaphylaxis at 1.0 mg/kg dose after intraperitoneal administration. In kind it is functional. To be noted: ip. In short, it runs like this:
as §1

The test system of assay [5] is Rattus norvegicus. Kind of assay: The compound was tested for inhibition of rat passive cutaneous anaphylaxis at 2.0 mg/kg dose after peroral administration. In kind it is functional. Conditions: route oral. In short, it runs like this:
as §1

The test system of assay [6] is Rattus norvegicus. In words: The compound was tested for inhibition of rat passive cutaneous anaphylaxis at 10 mg/kg dose after intraperitoneal administration. It counts as functional. Conditions: ip.
In assay [7] the test system is Rattus norvegicus. In words: The compound was tested for inhibition of rat passive cutaneous anaphylaxis at 2.0 mg/kg dose after intraperitoneal administration. In kind it is functional. Conditions: ip.
Assay [8] deals with Rattus norvegicus. Kind of assay: The compound was tested for inhibition of rat passive cutaneous anaphylaxis at 5.0 mg/kg dose after peroral administration; O means inactive. It counts as functional, organism-based. Further details: dose 5 mg/kg. In short, it runs like this: as §1
Assay [9] relates to Rattus norvegicus. Kind of assay: The compound was tested for inhibition of rat passive cutaneous anaphylaxis at 1.0 mg/kg dose after peroral administration. In kind it is functional. Conditions: route oral. The procedure, abridged: as §1

Calls of active or inactive are those of the source. The calls are words filed in the database; no cut-off is given here.

By inhibition in vivo is commonly meant the share of the control response that was lost under treatment. High values mean a response far below the control, low ones a response near the control. Consider `O=C(Nc1nn[nH]n1)c1cc(=O)c2c(o1)c1ccccc1n2-c1ccccc1`, for which the inhibition in vivo at 5 mg/kg is 0% with Rattus norvegicus [1] and 7% in the assay on Rattus norvegicus [2].

With `O=C(O)c1cc(=O)c2c(o1)c1ccccc1n2-c1ccccc1`, the results for the inhibition in vivo at 1 mg/kg in the assay with Rattus norvegicus [3] and in the assay on Rattus norvegicus [4] were 100% and 13%, respectively. Besides, in the assay with Rattus norvegicus [5], the inhibition in vivo at 2 mg/kg was determined as 0%.

As for `O=C1c2ccccc2S(=O)(=O)c2cc(-c3nn[nH]n3)ccc21` [DOXANTRAZOLE], the inhibition in vivo at 1 mg/kg with Rattus norvegicus [4] turned out to be 33%. In the assay with Rattus norvegicus [6], this compound registered an inhibition in vivo at 10 mg/kg of 97%. Besides, testing at 5 mg/kg with Rattus norvegicus [2] gave an inhibition in vivo of 50%.

In the case of `Cn1c2ccccc2c2oc(C(=O)Nc3nn[nH]n3)cc(=O)c21`, in the assay with Rattus norvegicus [4], at 1 mg/kg the inhibition in vivo was 28%. Besides, the inhibition in vivo at 5 mg/kg is 100% in the assay on Rattus norvegicus [1] and 0% in the assay on Rattus norvegicus [2].

`O=c1cc(-c2nn[nH]n2)oc2c3ccccc3n(-c3ccccc3)c12` had an inhibition in vivo at 1 mg/kg with Rattus norvegicus [4] of 61%. Also, the results for the inhibition in vivo at 5 mg/kg in the assay with Rattus norvegicus [1] and with Rattus norvegicus [2] were 100% and 32%, respectively.

`Cc1ccc2c(c1)c1oc(C(=O)O)cc(=O)c1n2C`: the inhibition in vivo at 1 mg/kg in the assay on Rattus norvegicus [4] was found to be 18%. Besides, at 2 mg/kg the inhibition in vivo in the assay on Rattus norvegicus [5] was 11%.

`O=C(O)c1cc(=O)c2c(OCC(O)COc3cccc4oc(C(=O)O)cc(=O)c34)cccc2o1` [CROMOLYN SODIUM] showed an inhibition in vivo at 10 mg/kg in the assay with Rattus norvegicus [6] of 89%. The same compound registered an inhibition in vivo at 2 mg/kg in the assay on Rattus norvegicus [7] of 50%. In the assay with Rattus norvegicus [8], the inhibition entry was “inactive”.

Regarding `Cc1ccc2c(c1)c1oc(C(=O)Nc3nn[nH]n3)cc(=O)c1n2C`, 1 mg/kg produced 33% inhibition in vivo with Rattus norvegicus [4]. The results for the inhibition in vivo at 5 mg/kg with Rattus norvegicus [1] and in the assay with Rattus norvegicus [2] were 100% and 0%, respectively.

`Cc1ccc2c(c1)c1oc(-c3nn[nH]n3)cc(=O)c1n2C` showed an inhibition in vivo at 1 mg/kg in the assay on Rattus norvegicus [4] of 25%. Moreover, the inhibition in vivo at 5 mg/kg with Rattus norvegicus [1] is 100%; in the assay on Rattus norvegicus [2], 56%.

With `Cn1c2ccccc2c2oc(C(=O)O)cc(=O)c21`, the inhibition in vivo at 1 mg/kg in the assay with Rattus norvegicus [4] is 30%. Further, the inhibition in vivo at 5 mg/kg with Rattus norvegicus [1] came to 100%; in the assay on Rattus norvegicus [2] it was 96%.

The compound `CCn1c2ccccc2c2oc(-c3nn[nH]n3)cc(=O)c21` had an inhibition in vivo at 1 mg/kg in the assay on Rattus norvegicus [4] of 100%. Moreover, the inhibition in vivo at 5 mg/kg was found to be 100% with Rattus norvegicus [1] and 70% in the assay on Rattus norvegicus [2].

Take `Cn1c2c([N+](=O)[O-])cc([N+](=O)[O-])cc2c2oc(C(=O)Nc3nn[nH]n3)cc(=O)c21`: the inhibition in vivo at 5 mg/kg in the assay with Rattus norvegicus [1] is 48%.

With `Cn1c2ccc(Cl)cc2c2oc(C(=O)O)cc(=O)c21`, the inhibition in vivo at 5 mg/kg came to 23% in the assay with Rattus norvegicus [1] and 2% with Rattus norvegicus [2].

`CCn1c2ccccc2c2oc(C(=O)Nc3nn[nH]n3)cc(=O)c21` showed an inhibition in vivo at 1 mg/kg in the assay with Rattus norvegicus [4] of 12%. For the same compound, the figures for the inhibition in vivo at 5 mg/kg with Rattus norvegicus [1] and in the assay on Rattus norvegicus [2] were 100% and 1%, respectively.

Turning to `Cn1c2ccc(Cl)cc2c2oc(C(=O)Nc3nn[nH]n3)cc(=O)c21`, in the assay on Rattus norvegicus [4], the inhibition in vivo at 1 mg/kg was 38%. Besides, the figures for the inhibition in vivo at 5 mg/kg with Rattus norvegicus [1] and with Rattus norvegicus [2] were 100% and 6%, respectively.

On to `Cn1c2ccc([N+](=O)[O-])cc2c2oc(C(=O)Nc3nn[nH]n3)cc(=O)c21`, for which the inhibition in vivo at 1 mg/kg in the assay with Rattus norvegicus [4] came to 42%; in the assay with Rattus norvegicus [9] it was 15%. In the assay on Rattus norvegicus [1], this compound came in with an inhibition in vivo at 5 mg/kg of 100%.

In turn, `Cn1c2ccc([N+](=O)[O-])cc2c2oc(C(=O)O)cc(=O)c21` registered an inhibition in vivo at 1 mg/kg in the assay with Rattus norvegicus [4] of 1%. The inhibition in vivo at 5 mg/kg in the assay on Rattus norvegicus [1] was 100%; in the assay on Rattus norvegicus [2], 0%.

In turn, `Cn1c2ccccc2c2oc(-c3nn[nH]n3)cc(=O)c21` showed an inhibition in vivo at 1 mg/kg with Rattus norvegicus [4] of 87%. The figures for the inhibition in vivo at 5 mg/kg in the assay on Rattus norvegicus [1] and in the assay with Rattus norvegicus [2] were 100% and 39%, respectively.

Turning to `Cn1c2c([N+](=O)[O-])cc([N+](=O)[O-])cc2c2oc(C(=O)O)cc(=O)c21`, the inhibition in vivo at 5 mg/kg in the assay on Rattus norvegicus [1] and in the assay with Rattus norvegicus [2] was 0% each time.

Compound `Cn1c2ccc(Cl)cc2c2oc(-c3nn[nH]n3)cc(=O)c21` had an inhibition in vivo at 1 mg/kg in the assay with Rattus norvegicus [4] of 46%. Further, the inhibition in vivo at 5 mg/kg in the assay on Rattus norvegicus [1] was determined as 100%; in the assay on Rattus norvegicus [2], 33%.

As to `CCn1c2ccccc2c2oc(C(=O)O)cc(=O)c21`, the values for the inhibition in vivo at 1 mg/kg in the assay on Rattus norvegicus [3] and with Rattus norvegicus [4] were 100% and 0%, respectively. Further, the inhibition in vivo at 2 mg/kg in the assay on Rattus norvegicus [5] came out at 22%.
